We go through four compounds from ChEMBL document CHEMBL4052594, “Discovery of Pyrrolidine-Containing GPR40 Agonists: Stereochemistry Effects a Change in Binding Mode” (J Med Chem, 2017).

A word on the pIC50: it is −log10 of the IC50, conventionally taken in molar units. Broadly, the pEC50 is the negative decadic logarithm of the EC50, by convention in mol/L. What is called fraction unbound is free concentration divided by total concentration. The term clearance denotes a measure of how efficiently the substance is removed, as volume per time. For orientation: bioavailability means dose-corrected exposure relative to a reference, in per cent. By Emax is commonly meant the maximal effect, on the per cent scale that the assay sets. As a reminder, the pKi is −log10 of the Ki, conventionally taken in molar units.

pEC50, pIC50, pKi: −log10 of the molar value. Active and inactive are the calls of the source. No cut-off for these calls is given here.

A short description of series [1]: Volume of distribution at steady state in CD-1 mouse at 0.2 mg/kg, iv by LC-MS/MS analysis. Type of series: ADME, organism-based. Particulars: in vivo, read-out: Vdss.
Series [2] relates to Rattus norvegicus. Briefly: Toxicity in rat assessed as effect on heart rate at 80 mg/kg administered as single dose. Particulars: in vivo. Type of series: organism-based. Put shortly: (§1)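 Male rats fitted with telemetry received a single 80 mg/kg dose. Heart rate and blood pressure recorded by telemetry; locomotor activity monitored.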
Series [3] concerns the target Free fatty acid receptor 1 (Mus musculus) (UniProt Q76JU9). Briefly: Agonist activity at GPR40 in C57BL/6J mouse primary pancreatic islets assessed as increase in glucose-stimulated insulin secretion after 1 hr by ELISA. The gist of the method:
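Primary islets isolated from mice; insulin secretion measured across 0.016-2.0 µM compound to assess glucose-stimulated insulin secretion.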
For orientation: ELISA stands for enzyme-linked immunosorbent assay.

A further series concerns the target Cytochrome P450 3A4 (Homo sapiens, UniProt P08684). Put plainly: Inhibition of CYP3A4 (unknown origin). It counts as ADME.
For series [4], the system named is Rattus norvegicus. Briefly: Toxicity in rat assessed as effect on mean arterial blood pressure at 80 mg/kg administered as single dose. It counts as organism-based. Particulars: in vivo. The gist of the method: as §1
For series [5], the target named is T1, Free fatty acid receptor 1 (Homo sapiens, UniProt O14842). Briefly: Agonist activity at human GPR40 expressed in CHO-A12 cells assessed as increase in intracellular calcium flux measured for 100 secs by FLIPR assay. Type of series: functional, cell-based. On the technique in general: A change in cytosolic calcium serves as a functional read-out for many receptors and channels.
T1 sequence (O14842 whole entry): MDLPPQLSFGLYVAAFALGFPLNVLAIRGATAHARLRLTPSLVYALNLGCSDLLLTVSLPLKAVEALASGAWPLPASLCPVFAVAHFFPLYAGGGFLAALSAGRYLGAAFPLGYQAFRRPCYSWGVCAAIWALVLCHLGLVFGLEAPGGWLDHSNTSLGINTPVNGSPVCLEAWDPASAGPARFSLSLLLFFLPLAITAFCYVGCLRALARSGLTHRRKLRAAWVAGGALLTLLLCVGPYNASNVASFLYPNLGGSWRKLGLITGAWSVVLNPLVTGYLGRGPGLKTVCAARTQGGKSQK

The target in series [6] is T2, Peroxisome proliferator-activated receptor gamma (Homo sapiens, UniProt P37231).
T2 sequence (P37231 whole entry): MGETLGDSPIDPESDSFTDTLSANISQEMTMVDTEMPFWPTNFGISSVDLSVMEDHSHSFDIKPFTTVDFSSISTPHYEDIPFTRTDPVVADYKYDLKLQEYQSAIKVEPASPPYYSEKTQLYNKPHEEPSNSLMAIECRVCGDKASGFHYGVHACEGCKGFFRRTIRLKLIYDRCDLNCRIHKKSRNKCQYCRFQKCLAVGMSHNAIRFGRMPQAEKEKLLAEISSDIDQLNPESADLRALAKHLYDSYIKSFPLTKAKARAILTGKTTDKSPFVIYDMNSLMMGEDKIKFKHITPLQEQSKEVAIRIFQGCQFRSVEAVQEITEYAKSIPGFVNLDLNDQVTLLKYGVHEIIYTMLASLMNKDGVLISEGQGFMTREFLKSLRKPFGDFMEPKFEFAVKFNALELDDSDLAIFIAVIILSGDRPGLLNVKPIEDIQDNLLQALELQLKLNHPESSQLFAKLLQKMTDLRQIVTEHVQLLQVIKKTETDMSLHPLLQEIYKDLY
Briefly: Binding affinity to PPARgamma (unknown origin). It counts as ADME.

The subject of series [7] is Mus musculus. Put plainly: Antidiabetic activity in C57BL/6J mouse assessed as change in plasma glucose AUC (0 to 120 mins) at 1 mg/kg, po administered 1 hr prior to glucose challenge by oral glucose tolerance test. It counts as functional. The gist of the method:
(§2)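 C57BL/6J mice dosed orally at 0.3 or 1 mg/kg 1 h before an oral glucose bolus. Plasma glucose sampled at -60, -20, 0, 20, 40, 60 and 120 min; glucose AUC0-120 expressed relative to vehicle.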

The nature of series [8]: Fraction unbound in mouse plasma. It counts as ADME, cell-free.
Series [9] deals with Rattus norvegicus. Briefly: Toxicity in rat assessed as induction of hyperactivity at 80 mg/kg administered as single dose. Type of series: organism-based. Particulars: in vivo. Put shortly:
as §1

Series [10] has as its target T3, Free fatty acid receptor 1 (Mus musculus, UniProt Q76JU9). Briefly: Agonist activity at GPR40 in mouse STC1 cells assessed as induction of GLP-1 secretion measured after 1 hr by HTRF assay. Type of series: cell-based.
A short description of series [11]: Fraction unbound in human plasma. Type of series: ADME, cell-free.
Series [12] addresses Free fatty acid receptor 1 (Mus musculus) (UniProt Q76JU9). Briefly: Intrinsic activity at mouse GPR40 expressed in CHO-A12 cells assessed as increase in intracellular calcium flux at 8.3 uM measured for 100 secs by FLIPR assay […]. It counts as functional, cell-based.
Series [13] addresses T1, Free fatty acid receptor 1. Briefly: Agonist activity at human GPR40 transfected in HEK293 cells assessed as induction of cAMP accumulation incubated for 30 to 45 mins by HTRF assay. It counts as functional, cell-based.
In series [14] the target is T1, Free fatty acid receptor 1. Put plainly: Potentiation of DHA-induced agonist activity at human GPR40 inducibly expressed in HEK293 cells assessed as increase in intracellular calcium flux at 3 nM measured for 100 secs by FLIPR assay. It counts as functional, cell-based. The gist of the method: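 Ca2+ FLIPR concentration-response to DHA in inducible hGPR40 cells, alone or with fixed added test compound (3 nM or 10 nM); curve shift assessed.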

Series [15] addresses T4, Peroxisome proliferator-activated receptor gamma (Mus musculus, UniProt P37238).
T4 sequence (P37238 whole entry): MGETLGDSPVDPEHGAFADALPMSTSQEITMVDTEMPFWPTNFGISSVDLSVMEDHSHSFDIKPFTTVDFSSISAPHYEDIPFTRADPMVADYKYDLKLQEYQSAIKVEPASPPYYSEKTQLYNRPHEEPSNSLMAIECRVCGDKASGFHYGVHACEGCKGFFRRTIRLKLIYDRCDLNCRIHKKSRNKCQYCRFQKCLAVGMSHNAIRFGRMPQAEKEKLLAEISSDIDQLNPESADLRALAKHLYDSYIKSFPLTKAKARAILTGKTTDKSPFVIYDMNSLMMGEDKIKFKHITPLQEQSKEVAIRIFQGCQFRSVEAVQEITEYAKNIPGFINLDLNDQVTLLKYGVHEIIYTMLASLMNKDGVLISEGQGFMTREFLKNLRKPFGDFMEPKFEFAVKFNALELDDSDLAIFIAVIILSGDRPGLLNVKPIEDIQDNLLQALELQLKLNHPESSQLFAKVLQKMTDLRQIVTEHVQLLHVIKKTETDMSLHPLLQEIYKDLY
Briefly: Agonist activity at PPARgamma in mouse 3T3L1 cells assessed as increase in insulin induced adipocyte differentiation by measuring free glycerol levels at 3 uM. It counts as cell-based. The gist of the method:
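3T3L1 cells incubated with compound at 3 µM; free glycerol levels measured as a marker of PPARγ-mediated adipocyte differentiation.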

The target in series [16] is T2, Peroxisome proliferator-activated receptor gamma. Briefly: Transactivation of human Gal4 fused PPARgamma-LBD expressed in HEK293 cells after 18 hrs by luciferase reporter gene assay. Type of series: cell-based. Put shortly: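 Gal4 gene reporter transactivation assay for PPARγ; EC50 and Ymax reported.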
Background: Reporter assays use an easily measured gene product as a stand-in for the process of interest.

A short description of series [17]: Half life in human liver microsomes. Type of series: ADME, microsome.
The nature of series [18]: Half life in mouse liver microsomes. It counts as ADME, microsome.
The target of series [19] is T3, Free fatty acid receptor 1. Briefly: Agonist activity at mouse GPR40 expressed in CHO-A12 cells assessed as increase in intracellular calcium flux measured for 100 secs by FLIPR assay. It counts as functional, cell-based.
Series [20] in a line: Clearance in CD-1 mouse at 0.2 mg/kg, iv by LC-MS/MS analysis. Type of series: ADME, organism-based. Particulars: in vivo.
A short description of series [21]: Oral bioavailability in C57BL6 mouse at 0.5 mg/kg. Type of series: ADME, organism-based. Particulars: in vivo.
Series [22] in a line: Terminal half life in CD-1 mouse at 0.2 mg/kg, iv by LC-MS/MS analysis. Type of series: ADME, organism-based. Particulars: in vivo, read-out: beta t1/2 (converted).
In series [23] the target is T1, Free fatty acid receptor 1. Briefly: Intrinsic activity at human GPR40 transfected in HEK293 cells assessed as induction of cAMP accumulation at 16.7 uM incubated for 30 to 45 mins by HTRF assay relative to […]. It counts as functional, cell-based.
Series [24] has as its system Mus musculus. Briefly: Decrease in blood glucose level in C57BL/6J mouse at 0.3 mg/kg, po administered 1 hr prior to glucose challenge measured up to 120 mins by oral glucose tolerance test. Type of series: functional, organism-based. Put shortly: as §2
Another series deals with T5, PPARgamma (Homo sapiens, UniProt P37231).
T5 sequence (P37231 whole entry): T2 sequence (P37231 whole entry)
Briefly: Transactivation of human Gal4 fused PPARgamma-LBD expressed in HEK293 cells at 4.8 uM after 18 hrs by luciferase reporter gene assay relative to […]. Type of series: cell-based. Particulars: HEK293 cells expressing Gal4-fused human PPARgamma-LBD.

Series [25] in a line: Half life in cynomolgus monkey liver microsomes. It counts as ADME, Macaca fascicularis, microsome.
A short description of series [26]: Antagonist activity at sodium channel (unknown origin). Particulars: human.
Series [27] concerns the target T6, Nuclear receptor subfamily 1 group I member 2 (Homo sapiens, UniProt O75469).
T6 sequence (O75469 whole entry): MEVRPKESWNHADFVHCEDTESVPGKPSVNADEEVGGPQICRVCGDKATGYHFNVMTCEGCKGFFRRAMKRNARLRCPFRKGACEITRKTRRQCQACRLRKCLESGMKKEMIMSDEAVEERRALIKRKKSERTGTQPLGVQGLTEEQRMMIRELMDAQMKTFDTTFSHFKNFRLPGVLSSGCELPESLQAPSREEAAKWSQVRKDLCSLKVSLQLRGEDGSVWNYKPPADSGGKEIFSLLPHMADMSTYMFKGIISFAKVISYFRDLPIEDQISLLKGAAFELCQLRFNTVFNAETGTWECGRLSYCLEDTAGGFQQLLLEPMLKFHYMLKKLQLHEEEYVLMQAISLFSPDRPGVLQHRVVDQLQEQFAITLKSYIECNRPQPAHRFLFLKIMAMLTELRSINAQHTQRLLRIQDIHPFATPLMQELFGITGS
Put plainly: Antagonist activity at PXR (unknown origin). Type of series: ADME.

The target in series [28] is T1, Free fatty acid receptor 1. Briefly: Binding affinity to human GPR40 expressed in HEK293 cell membranes after 1 hr by radioligand displacement based scintillation counting method. Put shortly: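 Binding of human GPR40 measured as Ki against a radioligand. Mean of at least two runs. Displacement of the label appears as a negative slope and potentiation as a positive one.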

T3 sequence (Q76JU9 whole entry): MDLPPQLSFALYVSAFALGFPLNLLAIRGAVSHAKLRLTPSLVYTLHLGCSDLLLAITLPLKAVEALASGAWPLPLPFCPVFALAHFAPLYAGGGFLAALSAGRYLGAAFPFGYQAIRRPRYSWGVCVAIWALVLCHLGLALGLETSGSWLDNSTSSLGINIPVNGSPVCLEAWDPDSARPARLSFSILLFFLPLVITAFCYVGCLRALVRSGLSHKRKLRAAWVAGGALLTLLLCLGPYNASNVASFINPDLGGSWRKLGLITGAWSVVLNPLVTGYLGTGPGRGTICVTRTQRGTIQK
Chain of Free fatty acid receptor 1 (Mus musculus) (Q76JU9 whole entry): as above
Chain of Cytochrome P450 3A4 (P08684 whole entry): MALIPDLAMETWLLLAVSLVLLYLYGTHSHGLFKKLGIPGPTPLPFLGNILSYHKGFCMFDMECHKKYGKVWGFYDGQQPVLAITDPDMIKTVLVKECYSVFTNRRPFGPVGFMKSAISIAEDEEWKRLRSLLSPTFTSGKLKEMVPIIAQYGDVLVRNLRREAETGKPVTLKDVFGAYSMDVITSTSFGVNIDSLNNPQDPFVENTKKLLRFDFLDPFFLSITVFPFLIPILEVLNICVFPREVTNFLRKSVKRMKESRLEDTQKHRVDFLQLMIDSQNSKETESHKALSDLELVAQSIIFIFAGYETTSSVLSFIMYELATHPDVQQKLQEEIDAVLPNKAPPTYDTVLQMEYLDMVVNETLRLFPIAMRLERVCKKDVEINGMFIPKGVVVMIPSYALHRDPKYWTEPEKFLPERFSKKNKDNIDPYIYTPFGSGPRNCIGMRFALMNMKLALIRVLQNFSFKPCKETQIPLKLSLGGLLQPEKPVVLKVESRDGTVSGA

`COc1ccc(F)c(-c2ccc(Cc3ccc(N4C[C@H](C(F)(F)F)C[C@@H]4CC(=O)O)cc3)c(C)c2)c1`: the Vd in series [1] was found to be 0.1 L/kg. The Activity result is “Non-Toxic” in the series on Rattus norvegicus [2]; “Dose-dependent effect” in series [3]; “Non-Toxic” in the series with Rattus norvegicus [4]; 1.6 µM in series [6]; 39% with Mus musculus [7]; “Toxic” in the series on Rattus norvegicus [9]. Also, the result in series [15] was Active. This compound showed a pIC50 against Cytochrome P450 3A4 of 5.77. Besides, the pEC50 in series [5] is 6.96; in series [10], 6.48; in series [13] it was 6.68; in series [16], 5.36; in series [19], 7.27. Moreover, the fraction unbound was 0.011 in [8] and 0.001 in series [11]. Further, the Intrinsic activity in series [12] amounted to 210%; in [23], 140%. Moreover, the outcome in series [14] was Active. Moreover, the half-life in [17] was more than 2 h; in [18] it was more than 2 h; in series [22], 7 h; in series [25], more than 2 h. This compound gave a clearance in series [20] of 0.2 mL/min/kg. For the same compound, the bioavailability in [21] turned out to be 83%. For the same compound, in the series with Mus musculus [24], the outcome was inactive. In addition, on PPARgamma, the Emax at 18 h, 4.8 µM came out at 40%.
For the compound `O=C(O)C[C@@H]1CCCN1c1ccc(OCc2ccc(Cl)cc2Cl)cc1`, the INH in series [26] was 4 µM. In addition, the pEC50 was 6.47 in series [5], 4.77 in series [16] and 5.35 in [19]. Further, in [27], the “inhibition (INH)” value is reported as “Active”. The Intrinsic activity in [12] was in the range of 54 to 66%. The compound also gave a pKi in series [28] of 6.05. The same compound had an Emax at 18 h, 4.8 µM at PPARgamma of 54%.
In the case of `Cc1ccccc1COc1ccc(N2CCC[C@H]2CC(=O)O)cc1`, the “inhibition (INH)” value in [26] and in series [27] was “Active” in each case. Moreover, the values for the pEC50 in series [5] and in series [19] were 6.72 and 5.47, respectively. Moreover, in series [12], the Intrinsic activity lay within 41 to 73%.
For the compound `Cc1ccccc1Cc1ccc(N2CCC[C@H]2CC(=O)O)cc1`, the results for the pEC50 in [5] and in [19] were 6.82 and less than 4.48, respectively. The compound also showed a pKi in series [28] of 5.89. Besides, in [16] (human, hek293, 18 h), the Activity entry is “Not Active”.
